# BB579 growth dn: growth inhibitors of yeast BB579 in restrictive medium, primary screen, yeast lifespan-shortening project, S. cerevisiae; AID 804, 2007; inhibition, % at 10 µM; 140,000 tested, 0.51% active; OD615, 48 h;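 active means inhibition above a set limit, 3 SD over the mean compound inhibition, cut at about 44% in these data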
#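 System: Saccharomyces cerevisiae DeaD strain BB579, replicative lifespan model yeast | Buffer or medium: Restrictive glucose-based CSMM-D medium | Times: 4 h preincubation and 48 h exposure at 30 °C | Detection: OD615 turbidity measurement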
# RAM network inh: inhibitors of the yeast RAM network, primary screen, dse1pr::URA3 reporter, 5-FOA selection; inhibition, % at 50 µM; AID 868, 2007; S. cerevisiae dse1pr::URA3 reporter, 5-FOA growth OD615, 2 d; analog-sensitive cbk1-as2 kinase mutant strain; 190,000 tested, 1.8% active;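 active means inhibition above a set limit, 3 SD over mean compound inhibition, cut at about 8.4% in these data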;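 further: 0% = DMSO-only wells with no growth and 100% = 10 µM 1-NA-PP1 full growth; inhibition rescues growth on 5-FOA so higher OD means more RAM inhibition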
# Yeast life ext: compounds extending yeast replicative lifespan, primary screen, S. cerevisiae, OD615. inhibition of the nicotinamide effect, % at 10 µM. S. cerevisiae growth with nicotinamide; deaD strain in restrictive glucose medium. 130,000 tested, 0.68% active;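 active means inhibition above a set limit, placed 3 SD over the median of all compounds, cut at about 26% in these data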;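 further: 0% = nicotinamide-treated wells and 100% = cells grown without nicotinamide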
#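 Material: Modified budding yeast, DeaD strain | Medium: Restrictive glucose medium | Probe or stimulus: 1.5 mM nicotinamide | Dosing: Single dose 10 µM compound, 0.25% DMSO | Times: 48 h at 30 °C | Technique: OD615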
# WT yeast gro inh: growth inhibition of WT strain, primary screen, mitochondrial fusion inhibitor project, WT and mutant strains, chemical genetic. mitochondrial fusion phenotypic screen. inhibition, % at 10 µM. 190,000 tested, 2.1% active. AID 1362, 2008; in the data active means inhibition above about 58%; tested in S. cerevisiae
# An asterisk follows results filed as active; nt = no result given. In the library only some 4.3% were active in any assay of this set; here they are far more common.
SMILES,BB579 growth dn,RAM network inh,Yeast life ext,WT yeast gro inh
CC(NC(=O)Cn1nnc(-c2ccncc2)n1)c1ccccc1 (centres undefined),-18,0,nt,3
Cc1ccc(C(=O)NN(CCC(=O)NC(C)(C)C)C2=NS(=O)(=O)c3ccccc32)cc1,-12,9.6*,2,-13
Cc1ccc(CC(=O)Nc2nc3ccccc3s2)cc1,-22,1,-29,7
Cc1cccc(NC(=S)N/N=C/c2ccc3c(c2)OCO3)c1,-4,3,-1,60*
CCc1nnc(NC(=O)CSc2nnc(-c3ccccc3O)n2-c2ccc(C)cc2C)s1,-47,8.5*,2,25
O=c1cc(O)c2c(=O)n(C3CCCCC3)c3ccccc3c2o1,-27,2,31*,7
C=CCSc1nc2sc3c(c2c(=O)n1CC)CCc1ccccc1-3,-30,9.2*,-3,86
Cc1ccc(/C([O-])=C(/C(=S)Nc2ccc(SC(F)F)cc2)[n+]2ccccc2)cc1[N+](=O)[O-],nt,4,nt,30
COc1ccc(C2CC(c3cccs3)=NN2c2ccc(C=O)cc2)cc1 (centres undefined),-26,6,2,18
CCCCN(C(=O)/C=C/c1ccco1)c1c(N)n(CCC)c(=O)[nH]c1=O,nt,2,nt,-9
BrC(=C\c1ccccc1)/C=N/N1CCN(c2ccccn2)CC1,-12,-2,-9,-28
CC(C)(C)[C@@H]1C=C(C(=O)N2CCN(Cc3ccccc3)CC2)O[C@H](OCc2ccc(CO)cc2)C1,nt,-1,nt,70*
CCOC(=O)C1CCN(C(=O)CCc2c(C)nc3cc(-c4ccccc4)nn3c2C)CC1,-6,0,-13,-1
O=[N+]([O-])c1cccc(/C=N/n2cnnc2)c1O,76*,-1,-9,-12
CCc1ccc(CN(C)C(=O)CCc2nc3ccccc3n(-c3ccc(OC)cc3)c2=O)cc1,nt,2,nt,58*
Cc1ccccc1-n1c(C)nnc1SCc1cc(=O)oc2ccc3ccccc3c12,-25,0,3,-14
CCOC(=O)C1CCCN(c2nc(C)nc3c2oc2ccccc23)C1 (centres undefined),-38,1,-21,23
Cc1ccc(NC(=S)N(CCCN2CCCC2)Cc2cccn2Cc2ccc(Cl)cc2)cc1Cl,nt,4,nt,77*
O=C(CSCc1ccccc1Cl)Nc1c[nH]c(=O)[nH]c1=O,-23,2,0,-11
Cc1cc(NC(=S)N(CCN2CCCCC2)Cc2ccco2)ccc1Cl,nt,-1,nt,18
CCCCc1ccc(NC(=O)COc2ccc(C(=O)Nc3ccccc3OCC)cc2)cc1,-42,8.7*,13,-7
COc1ccc(CCn2c(C(C)C)nc3c(c(=O)c4ccccc4n3C)c2=O)cc1,-34,8.9*,27*,-7
COc1ccc(OC)c(-c2csc(NC(=O)Cc3cccs3)n2)c1,nt,8.6*,nt,24
CC(C)CC(=O)NC(=S)N1CCN(c2ccc([N+](=O)[O-])cc2Cl)CC1,-20,3,-1,-1
O=c1cc(O)c2c(=O)n(-c3ccccc3)c3c(c2o1)CCCCCC3,-7,1,46*,5
SMILES,BB579 growth dn,RAM network inh,Yeast life ext,WT yeast gro inh
COc1ccc(Cn2c(-c3ccc(C)cc3)nc3c(c(=O)c4ccccc4n3C)c2=O)cc1,-28,9.9*,5,1
CC/C(=C\C1CCCCC1)C(NP(=O)(c1ccccc1)c1ccccc1)c1ccccc1 (centres undefined),-24,5,9,79*
Cc1cc(C)c(OCC(=O)Nc2nnc(-c3ccco3)o2)c(C)c1,nt,4,nt,59*
Cc1ccc(NC(=S)NCc2ccc(S(N)(=O)=O)cc2)cc1Cl,nt,0,nt,6
O=[N+]([O-])c1ccc(N/N=C2/CCCCC2c2ccccn2)cc1 (centres undefined),98*,-1,-10,74*
CCCNC(=O)CSc1nnc(-c2ccccc2Br)n1-c1cccc(C(F)(F)F)c1,5,0,-6,-9
COc1ccc(NS(=O)(=O)c2cccc(NC(=O)CCC(=O)c3cccs3)c2)cc1,-31,8,2,2
COc1ccc(C(C)=O)cc1CSc1nnc(-c2ccccc2O)n1-c1ccccc1,-59,2,-8,25
COc1ccc(CCN2C(=O)N(c3ccc(OC)cc3)C(=O)C2CC(=O)Nc2ccccc2)cc1 (centres undefined),nt,9.1*,nt,13
N#C/C(=C\c1ccc(O)c([N+](=O)[O-])c1)c1nc2ccccc2s1,nt,4,nt,56
Cc1ccc2oc(=O)n(CCOc3ccccc3C)c2c1,nt,3,nt,6
COCCNC(=O)c1cc(-c2cccc(OC)c2)on1,-10,-1,-20,11
Clc1cccc(Nc2ncnc3ccc(Br)cc23)c1,-35,4,-30,73*
O=C(Nc1ccccc1)c1ccc(-c2ccc(Br)cc2)o1,-21,3,nt,74*
O=C1C2CC(O)CN2C(=O)N1c1ccccc1 (centres undefined),nt,2,nt,-2
O=C(C1=C[C@@H](c2csc3ccccc23)C[C@@H](OCc2ccc(CO)cc2)O1)N1CCN(Cc2ccccc2)CC1,nt,1,nt,94*
CCOC(=O)c1cc(-c2ccc(Cl)cc2)nc2c1c(C)nn2CCC#N,-5,6,-8,-9
Cc1ccc(NC(=S)N(CCN2CCOCC2)Cc2cc3cc4c(cc3[nH]c2=O)OCO4)cc1,nt,2,nt,-1
O=C(NC(=S)NC1C2CC3CC(C2)CC1C3)C12CC3CC(CC(C3)C1)C2 (centres undefined),-22,5,-1,63*
Nc1c(Cl)ncnc1N/N=C/c1ccc2ccccc2n1,-7,0,19,42
Cc1cccnc1NC(=S)NCCc1ccccc1,nt,-1,nt,61*
Cc1oc2c(c1C(=O)NCc1cccnc1)C(=O)c1ccccc1C2=O,nt,0,nt,88*
CCCCn1c(=O)c2c(O)cc(=O)oc2c2ccccc21,-34,2,43*,3
CCOCCCNC(=O)/C(C#N)=C/c1ccccc1F,nt,5,nt,14
Cc1ccccc1NC(=S)N(Cc1ccco1)C(C)c1cccs1 (centres undefined),nt,0,nt,32
SMILES,BB579 growth dn,RAM network inh,Yeast life ext,WT yeast gro inh
O=C1NC2(CCCC2)C(=O)N1CCS(=O)(=O)Oc1ccccc1,nt,1,nt,6
COc1ccc(C2CC(c3ccccc3)=NN2C(=O)CSc2ncccn2)cc1 (centres undefined),-20,11*,-1,-2
COC(=O)c1c(NC(=S)Nc2ccc(CC(=O)O)cc2)sc(C)c1C,-15,10*,4,-12
CC(=O)CCn1cnc([N+](=O)[O-])n1,nt,0,nt,-10
CC(C(=O)N1CCOCCOCCOCCOCCOCC1)N1C(=O)c2ccccc2C1=O (centres undefined),nt,3,nt,-4
O=S(=O)(Nc1cc(Cl)ccc1N1CCCCC1)c1cccs1,-80,8,-2,60*

# Bioassay records deposited in PubChem BioAssay by SRMLSC.
